# Measurements taken from PMC3594472 (Bioorganic & medicinal chemistry letters, 2013).
# Key:
# [1] = test system: all five human muscarinic acetylcholine receptors; assay: Muscarinic selectivity profiling, human receptors; assay type: cell-based; conditions: up to the highest concentration tested (30 µM)
# [2] = test system: all five rat muscarinic acetylcholine receptors; assay: Muscarinic selectivity profiling, rat receptors; assay type: cell-based; conditions: up to the highest concentration tested (30 µM)
# human M1 (hM1) receptor [3] = biological target: T1, human M1 (hM1) receptor (Homo sapiens, UniProt P11229); assay: hM1 PAM functional activity; assay type: cell-based; conditions: for hM1 PAM activity (in words): concentrations up to 30 µM
# T1 sequence (P11229 1-460): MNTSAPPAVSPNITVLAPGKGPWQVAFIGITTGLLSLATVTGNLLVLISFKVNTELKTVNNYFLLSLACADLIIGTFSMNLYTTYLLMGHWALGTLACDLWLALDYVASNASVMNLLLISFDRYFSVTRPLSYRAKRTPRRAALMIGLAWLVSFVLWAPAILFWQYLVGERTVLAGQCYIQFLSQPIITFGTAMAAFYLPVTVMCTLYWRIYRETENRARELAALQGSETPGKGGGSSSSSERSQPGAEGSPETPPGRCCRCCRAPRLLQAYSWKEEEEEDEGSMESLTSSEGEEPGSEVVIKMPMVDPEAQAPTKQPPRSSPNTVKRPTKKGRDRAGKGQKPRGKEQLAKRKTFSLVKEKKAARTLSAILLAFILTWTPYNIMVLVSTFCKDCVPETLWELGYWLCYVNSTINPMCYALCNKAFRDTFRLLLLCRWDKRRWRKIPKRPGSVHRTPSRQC
# Procedure, shortened: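 Human M1 PAM functional assay. Test compound was run at concentrations up to a top level of 30 µM. Efficacy is expressed as percent of the maximal acetylcholine response. Where hM1 EC50 is listed as >10, the figure given is the percent maximal ACh response with test compound at 30 µM. Values are mean ± standard error of the mean of at least three independent determinations, each performed in triplicate.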
# human M1 (hM1) receptor [4] = biological target: T1, human M1 (hM1) receptor; conditions: previously reported value; ref 7b; cited from earlier work
smiles,measurement,setting,value
Cn1cc(-c2ccc(CN3C(=O)C4(OCCO4)c4ccccc43)c(F)c2)cn1 [Compound 3],selectivity across human muscarinic receptors (M1-M5),[1],completely selective for the M1 receptors
same,selectivity across rat muscarinic receptors (M1-M5),[2],completely selective for the M1 receptors
O=C1N(Cc2ccc(Br)cc2)c2ccccc2C12CCCN2 (stereo not drawn) [Compound 13],hM1 PAM activity (in words),human M1 (hM1) receptor [3],inactive
CN1CCCC12C(=O)N(Cc1ccc(Br)cc1)c1ccccc12 (stereo not drawn) [Compound 14],hM1 PAM activity (in words),human M1 (hM1) receptor [3],inactive
C[Si](C)(C)C1COC2(C1)C(=O)N(Cc1ccc(Br)cc1)c1ccccc12 (stereo not drawn) [Compound 16],hM1 PAM activity (in words),human M1 (hM1) receptor [3],inactive
O=C1N(Cc2ccc(Br)cc2)c2ccccc2C12CCCO2 (stereo not drawn) [Compound 17],hM1 PAM activity (in words),human M1 (hM1) receptor [3],inactive
CN1CCC2(C1)C(=O)N(Cc1ccc(-c3cnn(C)c3)cc1F)c1ccccc12 (stereo not drawn) [Compound 18d],pEC50,"human M1 (hM1) receptor [3]; Table 1, hM1 PAM, mean ± SEM",5.49 ± 0.10
same,selectivity across human muscarinic receptors (M1-M5),[1],completely selective for the M1 receptors
same,selectivity across rat muscarinic receptors (M1-M5),[2],completely selective for the M1 receptors
Cn1cc(-c2ccc(CN3C(=O)C4(CCNC4)c4ccccc43)c(F)c2)cn1 (stereo not drawn) [Compound 18e],hM1 PAM activity (in words),human M1 (hM1) receptor [3],lacked any PAM activity
Cn1cc(-c2ccc(CN3C(=O)C4(CCN(c5ccccc5)C4)c4ccccc43)c(F)c2)cn1 (stereo not drawn) [Compound 19s],hM1 PAM activity (in words),human M1 (hM1) receptor [3],inactive
Cn1cc(-c2ccc(CN3C(=O)C4(CCN(c5ncccn5)C4)c4ccccc43)c(F)c2)cn1 (stereo not drawn) [Compound 19t],hM1 PAM activity (in words),human M1 (hM1) receptor [3],low micro-molar activity
Cc1c(-c2ccc(CN3C(=O)C4(CCN(C5CCCC5)C4)c4ccccc43)c(F)c2)cnn1C (stereo not drawn) [Compound 20c],hM1 PAM activity (in words),human M1 (hM1) receptor [3],eliminated PAM activity
Cc1nn(C)c(C)c1-c1ccc(CN2C(=O)C3(CCN(C4CCCC4)C3)c3ccccc32)c(F)c1 (stereo not drawn) [Compound 20d],hM1 PAM activity (in words),human M1 (hM1) receptor [3],inactive
Cn1cc(-c2ccc(CN3C(=O)C(=O)c4ccccc43)c(F)c2)cn1 [ML137],%AChmax,human M1 (hM1) receptor [4],65%
